{"source": "ChEMBL document CHEMBL5303300", "about": "“EUbOPEN Chemogenomics Library - Multiplex” (2023)", "key": {"HEK-293T": {"system": "HEK-293T", "assay": "Multiplex assay against HEK293T", "format": "toxicity, cell-based", "details": "human, number of replicates 2", "procedure,_shortened": "(§1)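 Values for tubulin, mitochondrial-mass and membrane-permeability phenotypes are per cents of cells with healthy nuclei. These cells were identified by CellPathfinder machine-learning gating of live cells that had been stained at seeding with Hoechst33342, BioTracker Green Microtubule Cytoskeleton Dye, MitoTracker Red and Annexin V Alexa Fluor 680 and imaged on a CQ1 microscope at 37°C and 5% CO2 after compound addition. The gating first set Hoechst high-intensity objects apart from normal cells, then split normal cells into healthy, pyknosed or fragmented nuclei, and pyknosed cells into mitotic or apoptotic.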"}, "U2OS": {"system": "U2OS", "assay": "Multiplex assay against U2OS", "format": "toxicity, cell-based", "details": "human, number of replicates 2", "procedure,_shortened": "as §1"}, "[1]": {"details": "24 h, 1 µM, compound concentration 1 uM"}, "[2]": {"details": "24 h, 10 µM, compound concentration 10 uM"}, "[3]": {"details": "48 h, 1 µM, compound concentration 1 uM"}, "[4]": {"details": "48 h, 10 µM, compound concentration 10 uM"}, "[5]": {"details": "12 h, 1 µM, compound concentration 1 uM"}, "[6]": {"details": "12 h, 10 µM, compound concentration 10 uM"}}, "note": "Values joined by “and” are separate entries in the source; they are usually repeats but may differ in a detail not shown here. Equal entries are not always repeated.", "data": [{"compound": "Fc1cccc(-n2cnc3c(NCc4nc5ccc(F)c(F)c5[nH]4)nc(N4CCOCC4)nc32)c1", "values": [{"measurement": "Population Mitochondria Different-Phenotype (%)", "setting": "HEK-293T; [1]", "result": "75% and 72%"}, {"measurement": "Population Mitotic Cells (%)", "setting": "HEK-293T; [1]", "result": "34% and 22%"}, {"measurement": "Population Normal (%)", "setting": "HEK-293T; [1]", "result": "77% and 75%"}, {"measurement": "Population Pyknosed Nuclei (%)", "setting": "HEK-293T; [1]", "result": "12% and 35%"}, {"measurement": "Population Tubulin-Different-Phenotype (%)", "setting": "HEK-293T; [1]", "result": "88% and 80%"}, {"measurement": "Total Cell Count", "setting": "HEK-293T; [1]", "result": "263 and 293"}, {"measurement": "Population Apoptotic (%)", "setting": "HEK-293T; [2]", "result": "82% and 62%"}, {"measurement": "Population Fragmented Nuclei (%)", "setting": "HEK-293T; [2]", "result": "3% and 2%"}, {"measurement": "Population Healthy Nuclei (%)", "setting": "HEK-293T; [2]", "result": "85% and 88%"}, {"measurement": "Population Hoechst High Intensity Objects (%)", "setting": "HEK-293T; [2]", "result": "13% and 15%"}, {"measurement": "Population Membrane Permeable-Phenotype (%)", "setting": "HEK-293T; [2]", "result": "1% and 2%"}, {"measurement": "Population Mitochondria Different-Phenotype (%)", "setting": "HEK-293T; [2]", "result": "83% and 82%"}, {"measurement": "Population Mitotic Cells (%)", "setting": "HEK-293T; [2]", "result": "17% and 37%"}, {"measurement": "Population Normal (%)", "setting": "HEK-293T; [2]", "result": "86% and 84%"}, {"measurement": "Population Pyknosed Nuclei (%)", "setting": "HEK-293T; [2]", "result": "10% and 8%"}, {"measurement": "Population Tubulin-Different-Phenotype (%)", "setting": "HEK-293T; [2]", "result": "93% and 94%"}, {"measurement": "Total Cell Count", "setting": "HEK-293T; [2]", "result": "366 and 334"}, {"measurement": "Population Apoptotic (%)", "setting": "HEK-293T; [3]", "result": "69% and 80%"}, {"measurement": "Population Fragmented Nuclei (%)", "setting": "HEK-293T; [3]", "result": "5% and 7%"}, {"measurement": "Population Healthy Nuclei (%)", "setting": "HEK-293T; [3]", "result": "82% and 60%"}, {"measurement": "Population Hoechst High Intensity Objects (%)", "setting": "HEK-293T; [3]", "result": "23% and 24%"}, {"measurement": "Population Membrane Permeable-Phenotype (%)", "setting": "HEK-293T; [3]", "result": "1% and 3%"}, {"measurement": "Population Mitochondria Different-Phenotype (%)", "setting": "HEK-293T; [3]", "result": "84% and 70%"}, {"measurement": "Population Mitotic Cells (%)", "setting": "HEK-293T; [3]", "result": "30% and 19%"}, {"measurement": "Population Normal (%)", "setting": "HEK-293T; [3]", "result": "76% and 75%"}, {"measurement": "Population Pyknosed Nuclei (%)", "setting": "HEK-293T; [3]", "result": "11% and 32%"}, {"measurement": "Population Tubulin-Different-Phenotype (%)", "setting": "HEK-293T; [3]", "result": "88% and 73%"}, {"measurement": "Total Cell Count", "setting": "HEK-293T; [3]", "result": "251 and 297"}, {"measurement": "Population Apoptotic (%)", "setting": "HEK-293T; [4]", "result": "89% and 85%"}, {"measurement": "Population Fragmented Nuclei (%)", "setting": "HEK-293T; [4]", "result": "4% and 5%"}, {"measurement": "Population Healthy Nuclei (%)", "setting": "HEK-293T; [4]", "result": "85% and 83%"}, {"measurement": "Population Hoechst High Intensity Objects (%)", "setting": "HEK-293T; [4]", "result": "13% and 16%"}, {"measurement": "Population Membrane Permeable-Phenotype (%)", "setting": "HEK-293T; [4]", "result": "1% and 0%"}, {"measurement": "Population Mitochondria Different-Phenotype (%)", "setting": "HEK-293T; [4]", "result": 92, "unit": "%"}, {"measurement": "Population Mitotic Cells (%)", "setting": "HEK-293T; [4]", "result": "10% and 14%"}, {"measurement": "Population Normal (%)", "setting": "HEK-293T; [4]", "result": "86% and 83%"}, {"measurement": "Population Pyknosed Nuclei (%)", "setting": "HEK-293T; [4]", "result": 10, "unit": "%"}, {"measurement": "Population Tubulin-Different-Phenotype (%)", "setting": "HEK-293T; [4]", "result": "96% and 94%"}, {"measurement": "Total Cell Count", "setting": "HEK-293T; [4]", "result": "333 and 303"}, {"measurement": "Population Fragmented Nuclei (%)", "setting": "U2OS; [5]", "result": 13, "unit": "%"}, {"measurement": "Population Healthy Nuclei (%)", "setting": "U2OS; [5]", "result": "59% and 53%"}, {"measurement": "Population Hoechst High Intensity Objects (%)", "setting": "U2OS; [5]", "result": 0, "unit": "%"}, {"measurement": "Population Membrane Permeable-Phenotype (%)", "setting": "U2OS; [5]", "result": "2% and 5%"}, {"measurement": "Population Mitochondria Different-Phenotype (%)", "setting": "U2OS; [5]", "result": "5% and 0%"}, {"measurement": "Population Normal (%)", "setting": "U2OS; [5]", "result": "99% and 100%"}, {"measurement": "Population Pyknosed Nuclei (%)", "setting": "U2OS; [5]", "result": "27% and 32%"}, {"measurement": "Population Tubulin-Different-Phenotype (%)", "setting": "U2OS; [5]", "result": "68% and 31%"}, {"measurement": "Population Apoptotic (%)", "setting": "U2OS; [6]", "result": "86% and 90%"}, {"measurement": "Population Hoechst High Intensity Objects (%)", "setting": "U2OS; [6]", "result": 0, "unit": "%"}, {"measurement": "Population Membrane Permeable-Phenotype (%)", "setting": "U2OS; [6]", "result": "33% and 45%"}, {"measurement": "Population Mitochondria Different-Phenotype (%)", "setting": "U2OS; [6]", "result": "33% and 52%"}, {"measurement": "Population Mitotic Cells (%)", "setting": "U2OS; [6]", "result": "13% and 9%"}, {"measurement": "Population Normal (%)", "setting": "U2OS; [6]", "result": "100% and 99%"}, {"measurement": "Population Pyknosed Nuclei (%)", "setting": "U2OS; [6]", "result": "41% and 57%"}, {"measurement": "Population Tubulin-Different-Phenotype (%)", "setting": "U2OS; [6]", "result": "100% and 78%"}, {"measurement": "Population Apoptotic (%)", "setting": "U2OS; [1]", "result": "63% and 97%"}, {"measurement": "Population Fragmented Nuclei (%)", "setting": "U2OS; [1]", "result": "8% and 19%"}, {"measurement": "Population Healthy Nuclei (%)", "setting": "U2OS; [1]", "result": "14% and 15%"}, {"measurement": "Population Hoechst High Intensity Objects (%)", "setting": "U2OS; [1]", "result": "5% and 3%"}, {"measurement": "Population Membrane Permeable-Phenotype (%)", "setting": "U2OS; [1]", "result": "12% and 28%"}, {"measurement": "Population Mitochondria Different-Phenotype (%)", "setting": "U2OS; [1]", "result": "12% and 23%"}, {"measurement": "Population Normal (%)", "setting": "U2OS; [1]", "result": "95% and 96%"}, {"measurement": "Population Pyknosed Nuclei (%)", "setting": "U2OS; [1]", "result": "77% and 64%"}, {"measurement": "Population Tubulin-Different-Phenotype (%)", "setting": "U2OS; [1]", "result": "37% and 73%"}, {"measurement": "Population Apoptotic (%)", "setting": "U2OS; [2]", "result": "90% and 94%"}, {"measurement": "Population Hoechst High Intensity Objects (%)", "setting": "U2OS; [2]", "result": "0% and 1%"}, {"measurement": "Population Mitochondria Different-Phenotype (%)", "setting": "U2OS; [2]", "result": "100% and 69%"}, {"measurement": "Population Mitotic Cells (%)", "setting": "U2OS; [2]", "result": "9% and 5%"}, {"measurement": "Population Normal (%)", "setting": "U2OS; [2]", "result": "100% and 98%"}, {"measurement": "Population Pyknosed Nuclei (%)", "setting": "U2OS; [2]", "result": "55% and 76%"}, {"measurement": "Population Tubulin-Different-Phenotype (%)", "setting": "U2OS; [2]", "result": "100% and 65%"}, {"measurement": "Population Apoptotic (%)", "setting": "U2OS; [3]", "result": "87% and 100%"}, {"measurement": "Population Fragmented Nuclei (%)", "setting": "U2OS; [3]", "result": "8% and 21%"}, {"measurement": "Population Healthy Nuclei (%)", "setting": "U2OS; [3]", "result": "2% and 8%"}, {"measurement": "Population Hoechst High Intensity Objects (%)", "setting": "U2OS; [3]", "result": 6, "unit": "%"}, {"measurement": "Population Membrane Permeable-Phenotype (%)", "setting": "U2OS; [3]", "result": "100% and 42%"}, {"measurement": "Population Mitotic Cells (%)", "setting": "U2OS; [3]", "result": "12% and 0%"}, {"measurement": "Population Normal (%)", "setting": "U2OS; [3]", "result": 93, "unit": "%"}, {"measurement": "Population Pyknosed Nuclei (%)", "setting": "U2OS; [3]", "result": "89% and 70%"}, {"measurement": "Population Tubulin-Different-Phenotype (%)", "setting": "U2OS; [3]", "result": "100% and 94%"}, {"measurement": "Population Apoptotic (%)", "setting": "U2OS; [4]", "result": "100% and 99%"}, {"measurement": "Population Healthy Nuclei (%)", "setting": "U2OS; [4]", "result": "4% and 10%"}, {"measurement": "Population Hoechst High Intensity Objects (%)", "setting": "U2OS; [4]", "result": 0, "unit": "%"}, {"measurement": "Population Membrane Permeable-Phenotype (%)", "setting": "U2OS; [4]", "result": "100% and 60%"}, {"measurement": "Population Mitochondria Different-Phenotype (%)", "setting": "U2OS; [4]", "result": "50% and 93%"}, {"measurement": "Population Mitotic Cells (%)", "setting": "U2OS; [4]", "result": 0, "unit": "%"}, {"measurement": "Population Normal (%)", "setting": "U2OS; [4]", "result": 100, "unit": "%"}, {"measurement": "Population Pyknosed Nuclei (%)", "setting": "U2OS; [4]", "result": "46% and 81%"}, {"measurement": "Population Tubulin-Different-Phenotype (%)", "setting": "U2OS; [4]", "result": "100% and 73%"}]}]}
